Experimental data: ChEMBL document CHEMBL4513216, “Probing the Open Global Health Chemical Diversity Library for Multistage-Active Starting Points for Next-Generation Antimalarials” (ACS Infect Dis, 2020)

Assay: Toxicity liver stage against HepG2, at 10uM
Assay type: cell-based
Design: test concentration 10 uM, cell line HepG2-A16-CD81EGFP
Settings: human, HepG2-A16-CD81EGFP cells; read-out: INHIBITION
Method in brief: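 Uninfected HepG2-A16-CD81EGFP cells, 3 × 10^3 per well, 1536-well, plated on prespotted compound at 10 μM final, parasite-free screening media added to match infected plates; puromycin 10 μM positive, DMSO 0.5% negative; run in parallel with 48 h PbLuc assay at 37 °C, 5% CO2; viability by CellTiter-Glo luminescence, normalized to controls.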

Structure (SMILES)	cytotoxicity at 10 µM [%]
Cc1csc(CCNc2ccc(C#N)cn2)n1	0.738
Cc1nn(C)c(Cl)c1S(=O)(=O)N(C)C	3.66
Cn1ccnc1CNC[C@H]1Cn2cc(-c3ccccc3)nc2CO1	-6.09
c1cc(-c2noc([C@@H]3CCCN3CC3CC3)n2)cc(N2CCCC2)n1	4.12
CS(=O)(=O)N1C[C@@H]2OCC(=O)N(CC3CCC3)[C@@H]2C1	8.94
COCCNC(=O)[C@@H](C)[C@@H]1CCc2c(C)cc(OCC(=O)O)c(C)c2C1	0.523
c1cncc(O[C@H]2COCCN(CC3CC3)C2)c1	3.38
CCn1nc(Br)nc1Sc1ccccc1NC(C)=O	-6.17
O=C(Cc1ccccc1Cl)NCC1CCN(Cc2ccsc2)CC1	-9.12
CCOc1ccccc1NC(=O)Nc1cc(N2CCCC2)ncn1	-0.113
CN1CC(c2ccccc2)C2(CCN(C(=O)c3ccc[nH]3)CC2)C1=O (stereo not drawn)	9.25
CNC(=O)N1CCC2(COCc3c(C)nc(NCc4ccco4)nc32)C1 (stereo not drawn)	11.2
COCC1CN(Cc2ccoc2)Cc2cn(CC3CCOCC3)nc21 (stereo not drawn)	11.6
O=C(NCC1CCOCC1)[C@@H]1C[C@@H]2[C@@H](CCN2Cc2ccoc2)O1	5
CNC(=O)N1CCC2(CC1)CC[C@@]1(C(=O)NC)CN(S(C)(=O)=O)C[C@@H]21	-3.91
Cc1ccc(N2CC[C@H]3OCC[C@@]3(C(=O)NCC3CC3)C2)nn1	3.22
Cc1noc(C)c1CN1CCC2(CC1)NC(=O)CC2c1cnn(C)c1 (stereo not drawn)	5.64
Cc1cccc(CSc2ncc(Cl)c(C(=O)O)n2)c1	3.86
CC(=O)c1nn(-c2cccc(Cl)c2)c(C)c1C(C)=O	-3.55
COc1cccc2c3c(c(=O)n(C)c12)CCC(C)(C)O3	0.55
COC(=O)CC(c1ccccc1)c1oc(C)cc(=O)c1O (stereo not drawn)	26.7
CC(NC(=O)c1ccc(Cl)cc1)c1nnc(SCC(N)=O)n1C (stereo not drawn)	6.27

Structure (SMILES)	cytotoxicity at 10 µM [%]
CCn1nnc(NCc2ccc(-c3ccc(Br)cc3)o2)n1	-10.1
CCn1ccc(-c2cc(C(=O)O)n3nc(C)c(Cl)c3n2)n1	-3.48
CN(C)Cc1cnc(C2CCN(C(=O)c3cccc(Cl)c3)C2)[nH]1 (stereo not drawn)	-3.36
Cc1csc(NC(=O)C2(C)CN(C)CCO2)n1 (stereo not drawn)	-3.67
CC(C)(C)c1cc(C(=O)N2CCOC(c3cnccn3)C2)[nH]n1 (stereo not drawn)	2.02
CN1C[C@@H](c2cccc(F)c2)[C@H]2[C@H]1CCCCCN2C(=O)C1CC1	4.21
CN(C)c1nccc(C2CCCN2S(=O)(=O)c2cn(C)cn2)n1 (stereo not drawn)	-20.2
Cc1cc(C)nc(C2CCN(C(=O)c3cnc(N(C)C)nc3)C2)n1 (stereo not drawn)	-18.1
COc1ccc(OC)c(C(O)CN2CCC(N3CCC(C)CC3)CC2)c1 (stereo not drawn)	-25.5
CN(C)CC(=O)N1CCCCC1c1nc(N)ncc1-c1ccccc1 (stereo not drawn)	-0.155
CC(NC(N)=O)C(=O)N(C)Cc1cccc(C(F)(F)F)c1 (stereo not drawn)	-5.14
Cc1nn(C)c2ncc(NC(=O)N(C)Cc3cnn(C)c3)cc12	-0.768
CNC(=O)[C@@H](C)NC(=O)c1cc(-c2ccc(F)cc2)c(C)s1	-5.2
CC(C)c1nn(C)c(N(C)C)c1CNC1CCOc2ccccc21 (stereo not drawn)	9.36
CC(Oc1ccc(F)c(F)c1)C(=O)N(CC(N)=O)C1CCCC1 (stereo not drawn)	-0.146
O=C(OCc1cccc(F)c1)c1cccc(C(=O)N2CCCC2)n1	-1.6
O=C(CNC1CCc2ncnn2C1)NCCc1cccs1 (stereo not drawn)	-10.9
CCC(CC)C(=O)NCCC(=O)N1CCN(c2ccccn2)CC1	4.65
O=S(=O)(c1ccc(C(F)(F)F)cc1)N1CCC(OCc2ccccn2)C1 (stereo not drawn)	1.22
Cc1nnc(NCCC(=O)NCc2ccccc2)c(C#N)c1C	-3.57
Cc1cccc(OC2CCN(c3ncc(C#N)cc3Cl)CC2)n1	8.13
CCc1noc(CS(=O)(=O)C/C=C/c2ccccc2)n1	-18.4

Structure (SMILES)	cytotoxicity at 10 µM [%]
CCN(Cc1nnnn1C1CC1)c1cc(C)ccc1C	9.21
CCC(NCc1cccc(Cl)c1)c1ccccc1OCC(=O)NC (stereo not drawn)	-2.65
Cc1ccc(C2CSCCN2C(=O)c2ccnc(N(C)C)c2)o1 (stereo not drawn)	12.8
Cc1n[nH]c(C2CN(Cc3csc(C4CC4)n3)CCO2)n1 (stereo not drawn)	-0.18
CC(NC(=O)c1ccc(CS(C)(=O)=O)o1)c1ccc(F)c(F)c1 (stereo not drawn)	-5.85
CCC1CN(C(=O)COc2ccc(C)nc2)CCO1 (stereo not drawn)	-3.7
COC(C)(C)c1noc(C2(C#N)CCCCC2)n1	-2.11
CCC(C)(NCC(=O)Nc1nc(C)cs1)c1nc(C)cs1 (stereo not drawn)	16.4
Cc1cnc(C(=O)N(CCN(C)C)Cc2ccc(Cl)cc2)cn1	1.58
CCOc1cc(C)nc(N2CCN(Cc3nccn3C)CC2)n1	-4.04
CN1CCC2(CCN(C(=O)c3cccnc3)C2)C1 (stereo not drawn)	-101
Cn1cc2c(n1)C(COCC1CC1)CN(Cc1ccccn1)C2 (stereo not drawn)	-1.8
Cc1cccc(-c2nc(N)nc3c2CN(C(=O)C2CCCC2)C3C)c1 (stereo not drawn)	13.2
Cn1c(-c2ccccc2Cl)nc2cc(C(=O)NCCS(C)(=O)=O)cnc21	-3.2
CCNC(=O)C1CCN(Cc2ccc(C(=O)Nc3cnns3)cc2)C1 (stereo not drawn)	9.2
O=C1NCCc2c1sc1ccc(C(=O)N3CC[C@H](CO)[C@H](O)C3)cc21	-1.7
O[C@@]1(CNCCOc2ccccc2)CCCN2CCCC[C@@H]21	-2.96
CCc1nnsc1-c1nc(C(C)C)nn1-c1ccc2c(c1)OCO2	-9.69
O=C1CC2(CCN(Cc3ncc[nH]3)CC2)CN1Cc1ccc(Cl)cc1	5.85
Cc1nc(CCN)cc(N(C)Cc2nc3ccc(F)cc3[nH]2)n1	-0.581
O=C(Nc1ccccc1OCCc1ccccn1)N1CCOCC(O)C1 (stereo not drawn)	4.25
c1cn(Cc2nnc(C3CCN(C4CCCCC4)CC3)n2C2CC2)cn1	-6.79

Structure (SMILES)	cytotoxicity at 10 µM [%]
C[C@@H]1CN(C(=O)C2CCS(=O)(=O)CC2)CC[C@@]1(O)C1CCOCC1	-9.34
CCN(CC)Cc1cc(C(=O)N2CCC3(CC2)NCCNC3=O)c(C)o1	4.01
c1cc2c(cc1C[C@@H]1CC[C@H](CN3CCCOCC3)O1)OCO2	-12.9
c1ccc2c(c1)CC(CNCc1ccncc1)(N1CCCCC1)C2	-7.72
CN1CC2(CCN(C(=O)CCCOCc3ccccc3)C2)OC1=O (stereo not drawn)	4.49
CSCC(=O)N1CCc2c(cnc(C)c2-c2noc(-c3cc[nH]n3)n2)C1	1.87
CN(CCc1ccccn1)[C@@H]1CCN(c2cc(C(N)=O)ccn2)C[C@H]1O	-9.17
COc1cccc([C@@H]2CN(C(=O)c3ccc(C)cc3O)C[C@H]2C(=O)O)c1	6.49
CC(=O)N1CCNCC1c1cccc(C(=O)N(C)C)c1 (stereo not drawn)	4.45
CN(CCC(F)(F)F)C(=O)c1nc(S(C)(=O)=O)n2ccccc12	-7.51
CN(C)c1ccc(C(=O)N2CCCN(Cc3cnn(C)c3)CC2)nn1	-5.28
Cc1cc(C)c(CNC(=O)C2CCN(c3cnccn3)CC2)c(=O)[nH]1	-10.7
Cc1cc(CN2CCCC2c2c(C)nn(C)c2Cl)no1 (stereo not drawn)	-6.98
Cc1cnn(CC2CCCN2C(=O)c2cc(C)no2)c1 (stereo not drawn)	-0.194
CCc1ncc2c(n1)CN(CC(=O)NCCOc1ccccc1)CC2	-2.11
COC(=O)c1ccc(N2CCN(CCC(=O)NC(N)=O)C(C)C2)cc1 (stereo not drawn)	-6.39
CCOc1cc(C(=O)N2CCCC(c3noc(C)n3)C2)ccn1 (stereo not drawn)	-4.49
CC(C)(C)c1nnc(CN2CCCC(Cn3cncn3)C2)o1 (stereo not drawn)	-6.31
Cc1nc(C)n(CC2CCCN(CC(=O)Nc3nncs3)C2)n1 (stereo not drawn)	-3.79
Cc1cc(CN2CCN(C(=O)NC(C)Cn3ccnc3)CC2)no1 (stereo not drawn)	-8.54
N#CC1(C(=O)N2CCN(Cc3cscn3)CC2)CCCC1	-8.08
CCc1nc(CN(C(C)=O)C2CCN(Cc3cnc(C)cn3)C2)no1 (stereo not drawn)	-4.51

Structure (SMILES)	cytotoxicity at 10 µM [%]
CCCC(Nc1c(C#N)c(=O)n(C)c(=O)n1C)c1ccc(F)cc1F (stereo not drawn)	-13.2
CC(C(=O)Nc1ncccn1)N1CCCN(c2nccs2)CC1 (stereo not drawn)	-2.55
CCOC(=O)CSc1nnc([C@@H](N)CC(C)C)o1	6.76
COc1cccc2[nH]c(C(=O)N3CCNCC3C(N)=O)cc12 (stereo not drawn)	4.57
O=C(NCC1CC[C@@H]2[C@@H]1OCCN2Cc1cccs1)c1ccco1 (stereo partly drawn)	3.23
Cc1nc(COC[C@H]2CCC[C@@]23CN(C(C)C)CCO3)cs1	-86.7
CO[C@H]1CCN(S(=O)(=O)c2cn(C)cn2)[C@H]1Cc1cccnc1	-9.31
CN(C)C(=O)c1ccc(C2CCCNC2)nc1 (stereo not drawn)	-20.7
Cn1cc(CN2CCC(F)(F)C3(CCN(c4ncc(F)cn4)C3)C2)cn1 (stereo not drawn)	1.2
Cc1cnc(N2CCC3(CC2)COCCN(C(C)C)C3)nc1	-121
O=C(C1CCCO1)N1CCC2(CC1)COCCN(Cc1cccnc1)C2 (stereo not drawn)	-108
COCCC(=O)NC1CCN(CC2(c3cccc(F)c3)CCCC2)CC1	-24.7
O=C1COC2(COCCN(Cc3cccnc3)C2)CN1c1ccoc1 (stereo not drawn)	3.22
Cc1ccc(CN2CCC3(CC(=O)N(c4cccc(F)c4)C3)C2)o1 (stereo not drawn)	-140
CC1=N[C@@]2(CC[C@@H]3CN(CC4CC4)C[C@@H]32)C(=O)N1CC1CC1	3.82
CC(=O)N1CCO[C@@H]2CN(C(=O)NCc3cccnc3)CC[C@@H]2C1	7.34
O=C(c1n[nH]c2c1CN(C1CCOC1)CC2)N1CCCC1 (stereo not drawn)	-1.07
O=C(c1cnccn1)N1CCC(F)(F)C2(CCN(c3ccccn3)C2)C1 (stereo not drawn)	11.9
CCCn1nccc1NC(=O)CN1CCCC1Cn1cccn1 (stereo not drawn)	-5.47
O=C1CCCC2=Nc3nonc3NC(c3ccccc3F)C12 (stereo not drawn)	1.08
